{
  "source": "ChEMBL document CHEMBL1138602",
  "about": "“Discovery of sodium 6-[(5-chloro-2-{[(4-chloro-2-fluorophenyl)methyl]oxy}phenyl)methyl]-2-pyridinecarboxylate (GSK269984A) an EP(1) receptor antagonist for the treatment of inflammatory pain” (Bioorg Med Chem Lett, 2009)",
  "key": {"Cytochrome P450 2D6": {"target": "Cytochrome P450 2D6 (Homo sapiens, UniProt P10635)", "sequence (P10635 whole entry)": "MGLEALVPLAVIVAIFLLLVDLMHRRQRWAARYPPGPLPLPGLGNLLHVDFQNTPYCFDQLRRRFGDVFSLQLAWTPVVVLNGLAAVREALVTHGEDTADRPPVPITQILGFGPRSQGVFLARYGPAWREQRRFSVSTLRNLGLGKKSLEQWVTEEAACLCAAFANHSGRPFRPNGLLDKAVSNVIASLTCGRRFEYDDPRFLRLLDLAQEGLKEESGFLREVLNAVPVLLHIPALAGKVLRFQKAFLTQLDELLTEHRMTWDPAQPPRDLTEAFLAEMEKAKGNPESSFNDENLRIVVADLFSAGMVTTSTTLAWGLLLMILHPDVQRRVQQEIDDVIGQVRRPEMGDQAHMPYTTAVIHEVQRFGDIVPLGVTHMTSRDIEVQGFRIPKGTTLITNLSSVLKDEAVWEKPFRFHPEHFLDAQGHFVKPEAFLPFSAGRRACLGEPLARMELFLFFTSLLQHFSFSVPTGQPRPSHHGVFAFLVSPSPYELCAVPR", "assay": "Inhibition of human CYP2D6", "assay_type": "ADME", "how_it_was_run": "(§1)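 Inhibition of metabolism of fluorometric substrates (Cypex protocol); IC50 values are the mean of three experiments ± standard deviation.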"}, "[1]": {"assay": "Intrinsic clearance in cynomolgus monkey hepatocytes measured per gram of liver at 0.54 to 0.7 X 10^6 cells/ml cell density", "assay_type": "ADME, cell-based, Macaca fascicularis, Hepatocyte", "how_it_was_run": "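Intrinsic clearance in hepatocytes expressed as mL/min/g liver. Cell densities were 0.15–0.2 × 10^6 cells/mL or 0.54–0.7 × 10^6 cells/mL.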"}, "Rattus norvegicus [2]": {"tested_on": "Rattus norvegicus", "assay": "[…] activity against complete Freund's adjuvant induced inflammatory pain in po dosed rat assessed as reversal of hypersensitivity post-adjuvant challenge after 1 hr", "assay_type": "functional", "how_it_was_run": "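Rats given adjuvant by intraplantar injection; oral dosing at 1, 3 and 10 mg/kg 23 h later. Hypersensitivity assessed by weight-bearing 1 h post-dose. ED50 derived across doses.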"}, "[3]": {"assay": "Solubility in water after 0.5 hrs", "assay_type": "physicochemical", "how_it_was_run": "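Solubility determined in water, FaSSIF and FeSSIF, all read at the 0.5 h time point.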"}, "[4]": {"target": "T1, Prostaglandin E2 receptor EP3 subtype (Homo sapiens, UniProt P43115)", "T1 sequence (P43115 whole entry)": "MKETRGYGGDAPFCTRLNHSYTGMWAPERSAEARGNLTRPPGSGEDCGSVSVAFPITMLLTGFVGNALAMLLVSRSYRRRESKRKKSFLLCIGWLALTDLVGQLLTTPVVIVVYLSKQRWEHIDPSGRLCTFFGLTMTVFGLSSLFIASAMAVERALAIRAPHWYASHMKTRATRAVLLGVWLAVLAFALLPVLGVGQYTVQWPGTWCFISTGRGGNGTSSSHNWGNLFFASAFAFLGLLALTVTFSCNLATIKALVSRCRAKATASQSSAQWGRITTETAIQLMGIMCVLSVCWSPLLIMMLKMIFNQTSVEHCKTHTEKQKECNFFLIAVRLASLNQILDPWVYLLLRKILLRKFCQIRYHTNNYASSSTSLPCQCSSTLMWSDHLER", "assay": "Inhibition of EP3 receptor by FLIPR assay"}, "[5]": {"target": "Prostaglandin F2-alpha receptor (Homo sapiens, UniProt P43088)", "sequence (P43088 whole entry)": "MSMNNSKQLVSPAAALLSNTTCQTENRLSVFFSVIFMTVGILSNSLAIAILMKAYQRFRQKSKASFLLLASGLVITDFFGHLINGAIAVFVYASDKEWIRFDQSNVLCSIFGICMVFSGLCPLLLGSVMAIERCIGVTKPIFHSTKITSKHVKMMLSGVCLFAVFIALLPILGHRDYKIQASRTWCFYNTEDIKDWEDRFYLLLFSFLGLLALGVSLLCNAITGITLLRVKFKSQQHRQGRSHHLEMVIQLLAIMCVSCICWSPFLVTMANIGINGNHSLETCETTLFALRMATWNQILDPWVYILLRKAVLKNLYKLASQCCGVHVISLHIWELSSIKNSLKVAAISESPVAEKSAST", "assay": "Inhibition of FP receptor"}, "[6]": {"target": "Prostaglandin E2 receptor EP4 subtype (Homo sapiens, UniProt P35408)", "sequence (P35408 whole entry)": "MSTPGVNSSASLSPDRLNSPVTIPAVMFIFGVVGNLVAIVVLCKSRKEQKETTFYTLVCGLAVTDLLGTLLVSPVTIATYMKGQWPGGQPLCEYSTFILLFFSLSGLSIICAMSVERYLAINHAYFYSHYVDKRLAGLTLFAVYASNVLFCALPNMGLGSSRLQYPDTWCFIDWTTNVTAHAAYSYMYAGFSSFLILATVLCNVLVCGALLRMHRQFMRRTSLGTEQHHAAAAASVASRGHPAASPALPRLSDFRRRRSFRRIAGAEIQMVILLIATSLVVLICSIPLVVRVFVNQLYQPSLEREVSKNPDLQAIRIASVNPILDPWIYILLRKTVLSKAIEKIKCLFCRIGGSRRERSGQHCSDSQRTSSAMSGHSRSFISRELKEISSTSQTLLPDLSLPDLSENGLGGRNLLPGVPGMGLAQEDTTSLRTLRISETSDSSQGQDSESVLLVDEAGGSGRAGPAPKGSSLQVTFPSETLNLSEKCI", "assay": "Inhibition of EP4 receptor"}, "[7]": {"target": "T2, Prostaglandin G/H synthase 2 (Homo sapiens, UniProt P35354)", "T2 sequence (P35354 whole entry)": "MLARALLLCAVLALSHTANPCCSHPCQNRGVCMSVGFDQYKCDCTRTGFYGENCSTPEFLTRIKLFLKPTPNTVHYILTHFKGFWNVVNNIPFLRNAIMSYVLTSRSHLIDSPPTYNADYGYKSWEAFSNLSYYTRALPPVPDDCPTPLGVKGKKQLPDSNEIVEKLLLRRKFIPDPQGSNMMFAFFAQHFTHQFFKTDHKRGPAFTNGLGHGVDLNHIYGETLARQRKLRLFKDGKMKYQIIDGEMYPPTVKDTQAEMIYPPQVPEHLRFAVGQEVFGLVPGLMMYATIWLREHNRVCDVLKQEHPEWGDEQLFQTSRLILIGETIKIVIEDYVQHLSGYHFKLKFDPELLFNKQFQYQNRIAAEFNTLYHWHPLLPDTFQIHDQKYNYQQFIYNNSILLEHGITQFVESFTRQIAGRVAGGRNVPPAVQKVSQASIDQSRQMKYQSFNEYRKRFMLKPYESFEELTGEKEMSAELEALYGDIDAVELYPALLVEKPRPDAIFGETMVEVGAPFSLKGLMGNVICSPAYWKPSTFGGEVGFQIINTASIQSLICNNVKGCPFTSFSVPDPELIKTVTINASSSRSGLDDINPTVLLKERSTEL", "assay": "Inhibition of COX2"}, "Rattus norvegicus [8]": {"tested_on": "Rattus norvegicus", "assay": "Antianalgesic activity against complete Freund's adjuvant induced inflammatory pain in rat assessed as reversal of hypersensitivity dosed as po bid for 5 days measured after 1 hr on day 5", "assay_type": "functional"}, "Cytochrome P450 3A4": {"target": "Cytochrome P450 3A4 (Homo sapiens, UniProt P08684)", "sequence (P08684 whole entry)": "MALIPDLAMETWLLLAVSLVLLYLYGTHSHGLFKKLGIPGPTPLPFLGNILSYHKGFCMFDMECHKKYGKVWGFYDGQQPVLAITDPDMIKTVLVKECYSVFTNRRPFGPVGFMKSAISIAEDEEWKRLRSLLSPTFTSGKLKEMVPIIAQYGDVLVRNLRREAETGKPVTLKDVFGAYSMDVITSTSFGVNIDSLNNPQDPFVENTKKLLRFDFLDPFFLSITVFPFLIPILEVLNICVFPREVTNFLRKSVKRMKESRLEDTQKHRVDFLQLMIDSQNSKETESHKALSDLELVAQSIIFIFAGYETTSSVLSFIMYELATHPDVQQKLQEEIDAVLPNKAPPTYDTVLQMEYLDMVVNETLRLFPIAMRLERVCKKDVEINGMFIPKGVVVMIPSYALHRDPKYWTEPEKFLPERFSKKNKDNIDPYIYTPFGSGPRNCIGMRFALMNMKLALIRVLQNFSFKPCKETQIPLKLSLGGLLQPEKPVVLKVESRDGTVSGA", "assay": "Inhibition of human CYP3A4", "assay_type": "ADME", "how_it_was_run": "as §1"}, "[9]": {"assay": "Drug level in blood of complete Freund's adjuvant-induced rat inflammatory pain model at 3 mg/kg, po administered after 23 hrs of adjuvant challenge measured after 1 hr", "assay_type": "ADME, organism-based", "design": "dose 3 mg/kg, route oral", "settings": "read-out: Drug uptake", "how_it_was_run": "(§2)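 CFA rat study: oral doses of 1, 3 or 10 mg/kg given 23 h after intraplantar adjuvant, samples 1 h post-dose. Blood values are the mean from seven animals. Brain values are the mean from three animals.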"}, "[10]": {"assay": "Drug level in blood of complete Freund's adjuvant-induced rat inflammatory pain model at 10 mg/kg, po administered after 23 hrs of adjuvant challenge measured after 1 hr", "assay_type": "ADME, organism-based", "design": "dose 10 mg/kg, route oral", "settings": "read-out: Drug uptake", "how_it_was_run": "as §2"}, "[11]": {"assay": "Drug level in brain of complete Freund's adjuvant-induced rat inflammatory pain model at 10 mg/kg, po administered after 23 hrs of adjuvant challenge measured after 1 hr", "assay_type": "ADME, organism-based", "design": "dose 10 mg/kg, route oral", "settings": "brain, read-out: Drug uptake", "how_it_was_run": "as §2"}, "[12]": {"assay": "Ratio of drug level in brain to blood in complete Freund's adjuvant-induced rat inflammatory pain model at 3 mg/kg, po administered after 23 hrs of adjuvant challenge measured after 1 hr", "assay_type": "ADME, organism-based", "design": "dose 3 mg/kg, route oral", "settings": "brain and blood", "how_it_was_run": "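Rat CFA inflammatory pain model: oral dosing at 1, 3 or 10 mg/kg 23 h after intraplantar adjuvant; blood and brain sampled 1 h post-dose from the same animal; Br:Bl ratio is the mean from three animals.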"}, "[13]": {"assay": "Ratio of drug level in brain to blood of mouse at 0.5 mg/kg/hr administered by infusion for 12 hrs", "settings": "brain and blood, intravenous"}, "[14]": {"assay": "Drug level in rat brain at 0.5 mg/kg/hr administered by infusion for 12 hrs", "assay_type": "ADME, organism-based", "settings": "intravenous, read-out: Drug uptake", "how_it_was_run": "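Steady-state 12 h infusion at 5 mL/kg/h to reach a target dose of 0.5 mg/kg/h; blood and brain concentrations measured. Data are the mean from three animals.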"}, "[15]": {"assay": "Drug level in Landrace pig blood at 0.5 mg/kg/hr administered by infusion for 1 hrs", "assay_type": "ADME, organism-based, Sus scrofa", "settings": "intravenous, read-out: Drug uptake", "how_it_was_run": "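Landrace pig given a 1 h infusion; blood and brain concentrations measured in a single animal.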"}, "[16]": {"assay": "Clearance in Sprague-Dawley rat blood at 1 mg/kg administered by intravenous infusion for 1 hr", "assay_type": "ADME, organism-based", "design": "dose 1 mg/kg, route intravenous", "how_it_was_run": "(§3)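 Intravenous administration as a 1 h infusion of a 1 mg/kg dose. Rats were male Sprague-Dawley; dogs were beagle; monkeys were cynomolgus. Blood clearance, Vss and half-life determined.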"}, "[17]": {"assay": "Half life in Sprague-Dawley rat at 1 mg/kg administered by intravenous infusion for 1 hr", "assay_type": "ADME, organism-based", "design": "dose 1 mg/kg, route intravenous", "settings": "in vivo", "how_it_was_run": "as §3"}, "[18]": {"assay": "Oral bioavailability in Sprague-Dawley rat at 3 mg/kg", "assay_type": "ADME, organism-based", "settings": "in vivo", "how_it_was_run": "(§4)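 Single oral dose of 3 mg/kg in 1% (w/v) methylcellulose vehicle. Rats were male Sprague-Dawley; dogs were beagle. Bioavailability (Fpo) determined.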"}, "[19]": {"assay": "Half life in Beagle dog at 1 mg/kg administered by intravenous infusion for 1 hr", "assay_type": "ADME, organism-based, Canis lupus familiaris", "design": "dose 1 mg/kg, route intravenous", "settings": "in vivo", "how_it_was_run": "as §3"}, "[20]": {"assay": "Oral bioavailability in Beagle dog at 3 mg/kg", "assay_type": "ADME, organism-based, Canis lupus familiaris", "settings": "in vivo", "how_it_was_run": "as §4"}, "[21]": {"assay": "Volume of distribution at steady state in cynomolgus monkey at 1 mg/kg administered by intravenous infusion for 1 hr", "assay_type": "ADME, organism-based, Macaca fascicularis", "design": "dose 1 mg/kg, route intravenous", "settings": "in vivo, read-out: Vdss"}, "[22]": {"assay": "Half life in cynomolgus monkey at 1 mg/kg administered by intravenous infusion for 1 hr", "assay_type": "ADME, organism-based, Macaca fascicularis", "design": "dose 1 mg/kg, route intravenous", "settings": "in vivo", "how_it_was_run": "as §3"}, "[23]": {"assay": "Oral bioavailability in cynomolgus monkey at 3 mg/kg", "assay_type": "ADME, organism-based, Macaca fascicularis", "settings": "in vivo"}},
  "data": [
    {"smiles": "O=C([O-])c1cccc(Cc2cc(Cl)ccc2OCc2ccc(Cl)cc2F)n1.[Na+]", "values": [
      {"measurement": "IC50", "setting": "Cytochrome P450 2D6", "value": "> 100", "unit": "µM"},
      {"measurement": "CL", "setting": "[1]", "value": 2.7, "unit": "mL/min/g"},
      {"measurement": "ED50", "setting": "Rattus norvegicus [2]", "value": 2.6, "unit": "mg/kg"},
      {"measurement": "solubility at 0.5 h", "setting": "[3]", "value": 890, "unit": "µg/mL"},
      {"measurement": "pKi", "setting": "[4]", "value": 5.9},
      {"measurement": "IC50", "setting": "[5]", "value": "> 10", "unit": "µM"},
      {"measurement": "IC50", "setting": "[6]", "value": "> 10", "unit": "µM"},
      {"measurement": "IC50", "setting": "[7]", "value": "> 100", "unit": "µM"},
      {"measurement": "ED50", "setting": "Rattus norvegicus [8]", "value": 3, "unit": "mg/kg"},
      {"measurement": "IC50", "setting": "Cytochrome P450 3A4", "value": "≥ 100", "unit": "µM"},
      {"measurement": "concentration at 1 h", "setting": "[9]", "value": 415, "unit": "nM"},
      {"measurement": "concentration at 1 h", "setting": "[10]", "value": 1510, "unit": "nM"},
      {"measurement": "concentration at 1 h", "setting": "[11]", "value": 501, "unit": "nM"},
      {"measurement": "Kp at 1 h", "setting": "[12]", "value": 0.37},
      {"measurement": "Kp at 12 h", "setting": "[13]", "value": 0.28},
      {"measurement": "concentration at 12 h", "setting": "[14]", "value": 225, "unit": "nM"},
      {"measurement": "concentration at 1 h", "setting": "[15]", "value": 2300, "unit": "nM"},
      {"measurement": "clearance", "setting": "[16]", "value": 19, "unit": "mL/min/kg"},
      {"measurement": "half-life", "setting": "[17]", "value": 138, "unit": "min"},
      {"measurement": "bioavailability", "setting": "[18]", "value": 94, "unit": "%"},
      {"measurement": "half-life", "setting": "[19]", "value": 66, "unit": "min"},
      {"measurement": "bioavailability", "setting": "[20]", "value": 39, "unit": "%"},
      {"measurement": "Vd", "setting": "[21]", "value": 0.6, "unit": "L/kg"},
      {"measurement": "half-life", "setting": "[22]", "value": 36, "unit": "min"},
      {"measurement": "bioavailability", "setting": "[23]", "value": 7, "unit": "%"}
    ]}
  ]
}
